# Experimental data taken from ChEMBL document CHEMBL1135464, “3-Aryl-2-quinolone derivatives: synthesis and characterization of in vitro and in vivo antitumor effects with emphasis on a new therapeutical target connected with cell migration” (J Med Chem, 2002).
# Columns and labels:
# T-24 = assay: Cytotoxicity against T24 bladder cell lines using MTT colorimetric assay; format: functional, cell-based; settings: Homo sapiens
# In short: (§1)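 Human tumour lines from ATCC were grown at 37 °C in sealed dishes in MEM with 5% FCS. Cells were seeded at 40000 cells/mL in 96-well plates and left 24 h to plate. Each drug was then tested at six concentrations from 10^-5 to 10^-9 M. Growth was read by colorimetric MTT assay.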
# A-427 = assay: Cytotoxicity against A-427 nonsmall lung cell line using MTT colorimetric assay; format: functional, cell-based; settings: Homo sapiens; in short: as §1
# T47D = assay: Cytotoxicity against Breast cancer cell line T-47D using MTT colorimetric assay; format: functional, cell-based; settings: Homo sapiens; in short: as §1
# U-87 MG = assay: Cytotoxicity against U-87 MG glioblastomas using MTT colorimetric assay; format: functional, cell-based, U-87MG ATCC; settings: Homo sapiens; in short: as §1
# PC-3 = assay: Cytotoxicity against prostate cell line PC-3 using MTT colorimetric assay; format: functional, cell-based; settings: Homo sapiens; in short: as §1
# J82 = assay: Cytotoxicity against J82 bladder cell lines using MTT colorimetric assay; format: functional, cell-based; settings: Homo sapiens; in short: as §1
# MCF7 = assay: Cytotoxicity against Breast cancer cell line MCF-7 using MTT colorimetric assay; format: functional, cell-based; settings: Homo sapiens; in short: as §1
# LoVo = assay: Cytotoxicity measured on LoVo colon cell line using MTT colorimetric assay; format: functional, cell-based; settings: Homo sapiens; in short: as §1
# HCT-15 = assay: Cytotoxicity against HCT-15 colon cell line using MTT colorimetric assay; format: functional, cell-based; settings: Homo sapiens; in short: as §1
# [1] = Evaluated in vivo for maximum tolerated dose and found to be nontoxic; format: ADME, organism-based
# A549 = assay: Cytotoxicity against A549 nonsmall lung cell line using MTT colorimetric assay; format: functional, cell-based; settings: Homo sapiens; in short: as §1
# U373 MG = assay: Cytotoxicity against U-373 MG glioblastomas using MTT colorimetric assay; format: functional, cell-based, U-373MG ATCC; settings: Homo sapiens; in short: as §1
# A 172 = assay: Cytotoxicity against A-172 glioblastomas using MTT colorimetric assay; format: functional, cell-based; settings: Homo sapiens; in short: as §1
SMILES,IC50 (T-24) [µM],IC50 (A-427) [µM],IC50 (T47D) [µM],IC50 (U-87 MG) [µM],IC50 (PC-3) [µM],IC50 (J82) [µM],IC50 (MCF7) [µM],IC50 (LoVo) [µM],IC50 (HCT-15) [µM],MTD [1] [mg/kg],IC50 (A549) [µM],IC50 (U373 MG) [µM],IC50 (A 172) [µM]
COc1ccc(-c2cc3c(OC)cc(OC)cc3n(CCC#N)c2=O)cc1,> 10,> 10,> 10,> 10,> 10,> 10,> 10,> 10,> 10,160,> 10,> 10,> 10
COc1ccc(-c2cc3c(OC)cc(OC)c4c3n(c2=O)CCC4=O)cc1,> 10,> 10,> 10,> 10,> 10,> 10,> 10,> 10,> 10,160,> 10,> 10,> 10
COc1ccc(-c2cc3c(OC)cc(OC)cc3n(C)c2=S)cc1,> 10,> 10,> 10,> 10,> 10,> 10,> 10,> 10,> 10,160,> 10,> 10,> 10
COc1ccc(-c2cc3cccc(OC)c3nc2O)cc1,> 10,> 10,> 10,> 10,> 10,> 10,> 10,> 10,> 10,160,> 10,> 10,> 10
COc1cc(OC)c2cc(-c3ccc(OC(C)=O)cc3)c(=O)n(C)c2c1,> 10,> 10,> 10,> 10,> 10,> 10,> 10,> 10,> 10,160,> 10,> 10,> 10
CC(=O)Oc1ccc(-c2cc3c(OC(C)=O)cc(OC(C)=O)cc3n(C)c2=O)cc1,> 10,> 10,> 10,> 10,> 10,> 10,> 10,> 10,> 10,160,> 10,> 10,> 10
COc1cc(OC)c2cc(-c3ccc(O)cc3)c(O)nc2c1,> 10,> 10,> 10,> 10,> 10,> 10,> 10,> 10,> 10,160,> 10,> 10,> 10
COc1cccc2cc(-c3ccccc3)c(O)nc12,> 10,> 10,> 10,> 10,> 10,> 10,> 10,> 10,> 10,160,> 10,> 10,> 10
CCOC(=O)Cn1c(=O)c(-c2ccc(OC)cc2)cc2c(OC)cc(OC)cc21,> 10,> 10,> 10,> 10,> 10,> 10,> 10,> 10,> 10,160,> 10,> 10,> 10
COc1ccc(-c2cc3c(OC)cc(OC)cc3n(CCN(C)C)c2=O)cc1,> 10,> 10,> 10,> 10,> 10,> 10,> 10,> 10,> 10,160,> 10,> 10,> 10
COc1ccc(-c2cc3c(OC)cc(OC)cc3n(CC#N)c2=O)cc1,> 10,> 10,> 10,> 10,> 10,> 10,> 10,> 10,> 10,160,> 10,> 10,> 10
Cn1c(=O)c(-c2ccc(O)cc2)cc2c(O)cc(O)cc21,> 10,> 10,> 10,> 10,> 10,> 10,> 10,> 10,> 10,160,> 10,> 10,> 10
COc1ccc(-c2cc3c(OC)cc(OC)cc3n(C)c2=O)cc1,> 10,> 10,> 10,> 10,> 10,> 10,> 10,> 10,> 10,160,> 10,> 10,
COc1ccc(-c2cc3c(OC)cc(OC)cc3n(C)/c2=N\Nc2ccccc2)cc1,> 10,> 10,> 10,> 10,> 10,> 10,> 10,> 10,> 10,160,> 10,> 10,> 10
COc1cc(OC)c2cc(-c3ccc(O)cc3)c(=O)n(C)c2c1,> 10,> 10,> 10,> 10,> 10,> 10,> 10,> 10,> 10,160,> 10,> 10,> 10
Oc1ccc(-c2cc3c(O)cc(O)cc3nc2O)cc1,> 10,> 10,> 10,> 10,> 10,> 10,> 10,> 10,> 10,160,> 10,> 10,> 10
COc1cc(OC)c2cc(-c3ccccc3)c(O)nc2c1,> 10,> 10,> 10,> 10,> 10,> 10,> 10,> 10,> 10,160,> 10,> 10,> 10
COc1ccc(-c2cc3c(OC)cc(OC)cc3n(CCCC#N)c2=O)cc1,> 10,> 10,> 10,> 10,> 10,> 10,> 10,> 10,> 10,160,> 10,> 10,> 10
COc1ccc(-c2cc3c(OC)cc(OC)cc3n(C)/c2=N\Nc2ccccn2)cc1,> 10,> 10,> 10,> 10,> 10,> 10,> 10,> 10,> 10,160,> 10,> 10,> 10
COc1ccc(-c2cc3c(OC)cc(OC)cc3nc2O)cc1,,,,,,,,,,160,,,
CCN(CC)C(=O)CCn1c(=O)c(-c2ccc(OC)cc2)cc2c(OC)cc(OC)cc21,> 10,> 10,> 10,> 10,> 10,> 10,> 10,> 10,> 10,160,> 10,> 10,> 10
COc1cc(OC)c2cc(-c3ccc(OCc4ccccc4)cc3)c(O)nc2c1,> 10,> 10,> 10,> 10,> 10,> 10,> 10,> 10,> 10,160,> 10,> 10,> 10
COc1ccc(-c2cc3c(OC)cc(OC)cc3n(CC(=O)O)c2=O)cc1,> 10,> 10,> 10,> 10,> 10,> 10,> 10,> 10,> 10,160,> 10,> 10,> 10
COc1ccc(-c2cc3c(OC)cc(OC)cc3n(CC(=O)OCc3ccccc3)c2=O)cc1,> 10,> 10,> 10,> 10,> 10,> 10,> 10,> 10,> 10,160,> 10,> 10,> 10
